Reference: ChEMBL document CHEMBL1128250, “Structure-activity studies of 2,3,4,4a,5,9b-hexahydroindeno[1,2-c]pyridines as antispermatogenic agents for male contraception” (1995)
“And” between values parts separate entries of the source, which are not always exact repeats. Equal entries are not always repeated.

Legend:
[1] = tested on: Mus musculus; experiment: Tested for its effect on testes weight 3 days after single oral dose (90 mg/kg); assay type: functional, Testis
Outline: (§1)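 CD-1 outbred Swiss albino male mice, 5 per dose, single gavage on day 0 at 10 mL/kg. Vehicle was 0.15 M acetate buffer pH 5, ethanol/Tween-20/water (3:7:90), or 1% Tween-20 in water. CO2 euthanasia 72 h later. Testes weighed and histologically scored (spermatogenic index 0–6). Values are % reduction versus the assay's vehicle control. Positive control was 30 mg/kg of the parent compound. Significance by Dunnett's one-tailed t-test, p < 0.05.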

[2] = tested on: Mus musculus; experiment: Tested for its effect on spermatogenic index 3 days after single oral dose (90 mg/kg),; assay type: functional; outline: as §1
[3] = tested on: Mus musculus; experiment: Tested for its effect on testes weight 3 days after single oral dose (30 mg/kg); assay type: functional, Testis; outline: as §1
[4] = tested on: Mus musculus; experiment: Tested for its effect on spermatogenic index 3 days after single oral dose (10 mg/kg); assay type: functional
Outline: (§2)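 Male CD-1 (ICR) mice, 7 weeks old on arrival, 5 per dose, single gavage of 10 mL/kg on day 0. Vehicle was 0.15 M acetate buffer pH 5, ethanol/Tween-20/water 3:7:90, or 1% Tween-20. Mice were killed with CO2 at 72 h and testes weighed and scored for spermatogenic index (0–6 scale). Results are % reduction versus the vehicle control. Dunnett's one-tailed t-test.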

[5] = tested on: Mus musculus; experiment: Tested for its effect on spermatogenic index 3 days after single oral dose (30 mg/kg); assay type: functional; outline: as §1
[6] = tested on: Mus musculus; experiment: Tested for its effect on testes weight 3 days after single oral dose (3 mg/kg); assay type: functional, Testis; outline: as §2
[7] = tested on: Mus musculus; experiment: Tested for its effect on testes weight 3 days after single oral dose (10 mg/kg); assay type: functional, Testis; outline: as §1
[8] = tested on: Mus musculus; experiment: Tested for its effect on spermatogenic index 3 days after single oral dose (3 mg/kg),; assay type: functional; outline: as §2
[9] = tested on: Mus musculus; experiment: Tested for its effect on spermatogenic index 3 days after single oral dose (90 mg/kg) in mice; assay type: functional; outline: as §1
[10] = tested on: Mus musculus; experiment: Tested for its effect on mouse testes weight 3 days after single oral dose (90 mg/kg); assay type: functional, Testis; outline: as §1
[11] = tested on: Mus musculus; experiment: tested for its effect on testes weight 3 days after single oral dose (90 mg/kg); assay type: functional, Testis
Outline: (§3)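 Male CD-1 (ICR)BR outbred Swiss albino mice, 5/dose, given one oral gavage dose (10 mL/kg) on day 0 in 0.15 M acetate buffer pH 5, ethanol/Tween-20/water (3:7:90), or 1% Tween-20 in water; vehicle and positive-control groups in each assay. Killed by CO2 72 h later; testes weighed. Expressed as % reduction versus vehicle control; Dunnett's one-tailed t-test.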

[12] = tested on: Mus musculus; experiment: tested for its effect on spermatogenic index 3 days after single oral dose (30 mg/kg); assay type: functional
Outline: (§4)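 Male CD-1 (ICR)BR outbred Swiss albino mice, 5/dose, single oral gavage dose (10 mL/kg) on day 0 in acetate buffer pH 5 or Tween-20-based vehicle; killed 72 h later. Testis cross-sections scored histologically on a 0–6 spermatogenic index (Sertoli only to >100 late spermatids/tubule). Reported as % reduction versus vehicle control; Dunnett's one-tailed t-test.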

[13] = tested on: Mus musculus; experiment: tested for its effect on testes weight 3 days after single oral dose (30 mg/kg); assay type: functional, Testis; outline: as §3
[14] = tested on: Mus musculus; experiment: tested for its effect on spermatogenic index 3 days after single oral dose (10 mg/kg); assay type: functional; outline: as §4
[15] = tested on: Mus musculus; experiment: Tested for its effect on spermatogenic index 3 days after single oral dose (3 mg/kg); assay type: functional; outline: as §2
[16] = tested on: Mus musculus; experiment: Tested for its effect on pregnancy index of male CD-1 mice when dosed with 15 mg/kg (Dunnett's one-tailed t-test, p<0.05); assay type: functional
Outline: (§5)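 Male CD-1 mice (8–10/group) gavaged daily for 35 days, vehicle 1% Tween-20 in water, 10 mL/kg. From the day after the last dose, each male was housed with two females for up to 5 days, with vaginal copulatory plugs checked each morning. Pregnancy index is litters born per number of females.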

[17] = tested on: Mus musculus; experiment: Tested for its effect on testes weight of male CD-1 mice when dosed with 3.75 mg/kg Data are means +/-standard error of the mean (n=4).; assay type: functional, Testis
Outline: (§6)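 Male CD-1 mice gavaged daily for 35 days in 1% Tween-20 in water at 10 mL/kg. Half of each group was killed 7 days after the last dose; testes were weighed and sectioned for histology. Spermatogenic index was scored 0–6 from the cell types and late spermatids per tubule. Mean ± SEM; Dunnett's one-tailed t-test versus control.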

[18] = tested on: Mus musculus; experiment: Tested for its effect on testes weight 3 days after single sub cutaneous (10 mg/kg); assay type: functional, Testis
Outline: (§7)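 Single subcutaneous injection, 10 mL/kg, to male CD-1 mice (5 per dose) in ethanol/Tween-20/water (3:7:90, v/v/v) on day 0. Mice were killed at 72 h; testes were weighed and histology scored for spermatogenic index (0–6). Results are % reduction from the vehicle control, with a 30 mg/kg positive control group. Dunnett's one-tailed t-test.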

[19] = tested on: Mus musculus; experiment: Tested for its effect on spermatogenic index 3 days after single oral dose (90 mg/kg); assay type: functional; outline: as §1
[20] = tested on: Mus musculus; experiment: Tested for its effect on spermatogenic index of male CD-1 mice when dosed with 3.75 mg/kg Data are means +/-standard error of the mean (n=4).; assay type: functional; outline: as §6
[21] = tested on: Mus musculus; experiment: Tested for its effect on testes weight 3 days after single sub cutaneous dose (30 mg/kg); assay type: functional, Testis; outline: as §7
[22] = tested on: Mus musculus; experiment: Tested for its effect on testes weight of male CD-1 mice when dosed with 7.5 mg/kg (Dunnett's one-tailed t-test, p<0.05); assay type: functional, Testis; outline: as §6
[23] = tested on: Mus musculus; experiment: Tested for its effect on pregnancy index of male CD-1 mice when dosed with 7.5 mg/kg (Dunnett's one-tailed t-test, p<0.05); assay type: functional; outline: as §5
[24] = tested on: Mus musculus; experiment: Tested for its effect on spermatogenic index of male CD-1 mice when dosed with 7.5 mg/kg (Dunnett's one-tailed t-test, p<0.05); assay type: functional; outline: as §6
[25] = tested on: Mus musculus; experiment: Tested for its effect on spermatogenic index 3 days after single sub cutaneous dose (10 mg/kg); assay type: functional; outline: as §7
[26] = tested on: Mus musculus; experiment: Tested for its effect on testes weight 3 days after single sub cutaneous dose (3 mg/kg); assay type: functional, Testis; outline: as §7
[27] = tested on: Mus musculus; experiment: Tested for its effect on testes weight of male CD-1 mice when dosed with 15 mg/kg (Dunnett's one-tailed t-test, p<0.05); assay type: functional, Testis; outline: as §6
[28] = tested on: Mus musculus; experiment: Tested for its effect on pregnancy index of male CD-1 mice when dosed with 3.75 mg/kg Data are means +/-standard error of the mean (n=4).; assay type: functional; outline: as §5
[29] = tested on: Mus musculus; experiment: Tested for its effect on spermatogenic index of male CD-1 mice when dosed with 15 mg/kg (Dunnett's one-tailed t-test, p<0.05); assay type: functional; outline: as §6
[30] = tested on: Mus musculus; experiment: Tested for its effect on spermatogenic index 3 days after single oral dose (10 mg/kg),; assay type: functional; outline: as §1
[31] = tested on: Mus musculus; experiment: Tested for its effect on spermatogenic index 3 days after single sub cutaneous dose (3 mg/kg); assay type: functional; outline: as §7

Row | Structure (SMILES) | Reduction [1] | Reduction [2] | Reduction [3] | Reduction [5] | Reduction [7] | other results
1 | CCN1CC[C@H]2[C@H](c3ccccc3C)c3cc(C)ccc3[C@H]2C1.Cl | 3% | -9% | – | – | – | –
2 | CCN1CC[C@H]2[C@H](c3ccc(F)cc3)c3cc(C)ccc3[C@H]2C1.Cl | 5% | -5% | – | – | – | –
3 | CCc1ccc2c(c1)[C@@H](c1ccc(C(=O)OC)cc1)[C@@H]1CCN(CC)C[C@H]21.Cl | – | – | 8% | 23% | 0% | Reduction [4]: -4%; Reduction [6]: -18%; Reduction [8]: 4%
4 | CCN1CC[C@H]2[C@@H](c3ccc(C)cc3)c3cc(C)ccc3[C@H]2C1.Cl | – | – | – | – | – | Reduction [9]: -9%; Reduction [10]: 2%
5 | CCN1CCC(=C(c2ccc(C)cc2)c2cccc(C)c2)CC1.Cl | -5% | 0% | – | – | – | –
6 | CCN1CC[C@H]2[C@H](c3ccc(C#N)cc3)c3cc(C)ccc3[C@H]2C1.Cl | 13% | -4% | – | – | – | –
7 | Cc1ccc([C@@H]2c3cc(C)ccc3[C@H]3CN(C)CC[C@@H]23)cc1.Cl | 8% | -3% | – | – | – | Reduction [11]: 7%; Reduction [12]: 38%; Reduction [13]: 18%; Reduction [14]: 26%
8 | CCN1CCC(C(O)(c2ccc(C)cc2)c2ccc(C)cc2)CC1.Cl | -21% | 0% | – | – | – | –
9 | CCN1CC[C@H]2[C@H](c3ccc(C(=O)OC)cc3)c3cc(C)ccc3[C@H]2C1.Cl | – | -5% | 32% and 30% | 57% and 46% and 61% | 17% | Reduction [15]: 5%; Pregnancy index [16]: 0; Testes weight [17]: 219.08 mg; Reduction [4]: 27%; Reduction [18]: 1%; Reduction [19]: 68%; Spermatogenic index [20]: 5.5; Reduction [21]: 19%; Testes weight [22]: 114.7 mg; Pregnancy index [23]: 2; Spermatogenic index [24]: 3; Reduction [25]: 28%; Reduction [26]: 10%; Testes weight [27]: 108.94 mg; Pregnancy index [28]: 16; Spermatogenic index [29]: 1.6
10 | CCN1CC[C@H]2[C@H](c3ccc(C=O)cc3)c3cc(C)ccc3[C@H]2C1.Cl | – | – | 7% | 31% and 30% | 6% | Reduction [4]: 2%; Reduction [21]: -4%; Reduction [6]: 7%; Reduction [8]: 0%
11 | CCc1ccc2c(c1)[C@@H](c1ccc(C)cc1)[C@@H]1CCN(CC)C[C@H]21.Cl | – | – | 26% | 33% | 2% | Reduction [4]: 7%; Reduction [6]: 3%; Reduction [8]: -2%
12 | CCN1CC[C@H]2[C@H](c3ccc(C)cc3)c3ccccc3[C@H]2C1.Cl | 20% | – | 3% | 20% | 5% | Reduction [30]: 0%; Reduction [19]: 35%
13 | Cc1ccc([C@@H]2c3cc(C)ccc3[C@H]3CN(C(C)C)CC[C@@H]23)cc1.Cl | 23% | – | 15% | 28% | 7% | Reduction [30]: 10%; Reduction [19]: 45%
14 | CCN1CC[C@H]2[C@H](c3ccc(O)cc3)c3cc(C)ccc3[C@H]2C1.Cl | -1% | -5% | – | – | – | –
15 | CCCOC(=O)c1ccc([C@@H]2c3cc(C)ccc3[C@H]3CN(CC)CC[C@@H]23)cc1.Cl | – | – | 31% | 56% and 43% | 3% | Reduction [15]: 2%; Reduction [4]: 33%; Reduction [18]: 10%; Reduction [31]: -1%; Reduction [21]: 17%; Reduction [25]: 13%; Reduction [26]: 7%; Reduction [6]: 11%
16 | CCN1CC[C@H]2[C@H](c3ccccc3)c3cc(C)ccc3[C@H]2C1.Cl | -8% | -9% | – | – | – | –
17 | CCN1CCC(C(c2ccc(C)cc2)c2cccc(C)c2)CC1.Cl (centres undefined) | – | – | 9% | -5% | – | Reduction [6]: 2%; Reduction [8]: 2%
18 | CCN1CC[C@H]2[C@H](c3cccc(C)c3)c3cc(C)ccc3[C@H]2C1.Cl | -11% | -9% | – | – | – | –
19 | CCN1CC[C@H]2[C@H](c3ccccc3)c3ccccc3[C@H]2C1.Cl | -2% | 2% | – | – | – | –
20 | CCN1CC[C@H]2[C@H](c3ccc(CO)cc3)c3cc(C)ccc3[C@H]2C1.Cl | 4% | -5% | 23% | 57% | 13% | Reduction [4]: 20%; Reduction [21]: 6%
21 | CCCN1CC[C@H]2[C@H](c3ccc(C)cc3)c3cc(C)ccc3[C@H]2C1.Cl | 11% | 0% | – | – | – | –
22 | CCN1CC[C@@H]2[C@@H](c3ccc(C)cc3)c3cc(C)ccc3[C@H]2C1.Cl | -18% | 0% | – | – | – | –
23 | Cc1ccc([C@@H]2c3cc(C)ccc3[C@H]3CNCC[C@@H]23)cc1.Cl | -3% | -5% | – | – | – | –
24 | CCN1CC[C@H]2[C@H](c3ccc(C(=O)O)cc3)c3cc(C)ccc3[C@H]2C1.Cl (stereo in doubt; 10k) | – | – | 28% | 51% and 35% | 24% | Reduction [4]: 36%; Reduction [18]: -3%; Reduction [31]: 8%; Reduction [21]: 17%; Reduction [25]: 27%; Reduction [26]: 5%; Reduction [6]: 13%; Reduction [8]: 2%
25 | CCN1CCC(C(O)c2ccc(C)cc2)C(c2ccc(C)cc2)C1.Cl (stereo in doubt; 16a) | -9% | – | – | – | – | –
26 | CCN1CCC(C(O)c2ccc(C)cc2)C(c2ccc(C)cc2)C1.Cl (stereo in doubt; 16b) | 0% | 0% | – | – | – | –
27 | CCN1CC[C@H]2[C@H](c3ccc(C(=O)O)cc3)c3cc(C)ccc3[C@H]2C1.Cl (stereo in doubt; (d)-10k) | 27% | – | 16% | 67% | 26% | Reduction [15]: 21%; Reduction [4]: 40%; Reduction [19]: 70%; Reduction [6]: -5%
28 | CCN1CC[C@H]2[C@H](c3ccc(C(=O)O)cc3)c3cc(C)ccc3[C@H]2C1.Cl (stereo in doubt; (l)-10k) | -7% | – | – | – | – | Reduction [19]: 0%
